Source: PubChem BioAssay (several laboratories)
The list is not random: actives were taken first. Their share in the collection is about 4.1%.
KCNK9 inh – blocks the human KCNK9 two-pore domain potassium channel; HEK293 KCNK9, FluxOR thallium flux fluorescence; stronger effect = lower value; Q9NPC2; B-score at 10 µM; 310,000 compounds, 1.2% hits;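 active = ratio B-score over 3 SD below the library mean, with starting fluorescence within 5 SD of its mean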;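 also: negative B-score means less thallium flux so channel inhibition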
hERG protect – compounds protecting human hERG from proarrhythmic drug block; activation (rescue from dofetilide block), less the hit threshold, % at 10 µM; Q12809; CHO-hERG, FluxOR thallium flux, dofetilide IC70 present; 310,000 compounds, 0.51% hits;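 active = activation above the mean of controls blocked by dofetilide plus 5 SD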;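 also: thallium influx through hERG after potassium depolarization seen as dye fluorescence rise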
KCNQ1 act – potentiators or activators of human KCNQ1 potassium channel; B-score at 10 µM; 310,000 compounds, 0.35% hits; CHO-K1 KCNQ1, thallium flux FluxOR fluorescence; stronger effect = higher value; AID 2648; P51787;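 active = fluorescence ratio B-score, a plate-corrected score, at least three library SD, with initial intensity B-score within 5 SD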
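Assay system: CHO-K1 cells stably expressing KCNQ1; Medium: assay buffer with matched DMSO; Also added: K+/Tl+ depolarizing stimulus; Dosing: single dose; Timing: dye 90 min, compound 20 min, room temperature; Measured by: kinetic FluxOR thallium fluorescence, 10-s 1-Hz baseline, 110-s post-stimulus read; Read-out: peak-minus-minimum fluorescence over initial fluorescence, negative-control normalized, B-scored.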
KCNQ1 inh – inhibitors of human KCNQ1 potassium channel | B-score at 10 µM | 310,000 compounds, 1.3% hits | CHO-K1 KCNQ1, FluxOR thallium flux fluorescence; stronger effect = higher value | AID 2642;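 active = compounds whose thallium flux B-score, printed positive for inhibition, exceeds three library SD while starting fluorescence stays within three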;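 also: channel opened by potassium depolarization with thallium stimulus after 20 min compound exposure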
KCC2 mod – KCC2 (human) Cl- transport modulation; Q9H2X9; B-score of Tl+ flux slope (higher = more flux/activation; lower = inhibition) at 10 µM; KCC2 cells, thallium flux FluoZin-2 fluorescence; 190,000 compounds, 2.2% hits;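 active = thallium flux slope and its plate-corrected score both differing from the plate sample mean at a set confidence after two filtering rounds, in either direction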;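 also: slope of fluorescence scaled to starting intensity during 10 to 20 s after thallium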
Target sequence (Q9H2X9 whole entry, looked up): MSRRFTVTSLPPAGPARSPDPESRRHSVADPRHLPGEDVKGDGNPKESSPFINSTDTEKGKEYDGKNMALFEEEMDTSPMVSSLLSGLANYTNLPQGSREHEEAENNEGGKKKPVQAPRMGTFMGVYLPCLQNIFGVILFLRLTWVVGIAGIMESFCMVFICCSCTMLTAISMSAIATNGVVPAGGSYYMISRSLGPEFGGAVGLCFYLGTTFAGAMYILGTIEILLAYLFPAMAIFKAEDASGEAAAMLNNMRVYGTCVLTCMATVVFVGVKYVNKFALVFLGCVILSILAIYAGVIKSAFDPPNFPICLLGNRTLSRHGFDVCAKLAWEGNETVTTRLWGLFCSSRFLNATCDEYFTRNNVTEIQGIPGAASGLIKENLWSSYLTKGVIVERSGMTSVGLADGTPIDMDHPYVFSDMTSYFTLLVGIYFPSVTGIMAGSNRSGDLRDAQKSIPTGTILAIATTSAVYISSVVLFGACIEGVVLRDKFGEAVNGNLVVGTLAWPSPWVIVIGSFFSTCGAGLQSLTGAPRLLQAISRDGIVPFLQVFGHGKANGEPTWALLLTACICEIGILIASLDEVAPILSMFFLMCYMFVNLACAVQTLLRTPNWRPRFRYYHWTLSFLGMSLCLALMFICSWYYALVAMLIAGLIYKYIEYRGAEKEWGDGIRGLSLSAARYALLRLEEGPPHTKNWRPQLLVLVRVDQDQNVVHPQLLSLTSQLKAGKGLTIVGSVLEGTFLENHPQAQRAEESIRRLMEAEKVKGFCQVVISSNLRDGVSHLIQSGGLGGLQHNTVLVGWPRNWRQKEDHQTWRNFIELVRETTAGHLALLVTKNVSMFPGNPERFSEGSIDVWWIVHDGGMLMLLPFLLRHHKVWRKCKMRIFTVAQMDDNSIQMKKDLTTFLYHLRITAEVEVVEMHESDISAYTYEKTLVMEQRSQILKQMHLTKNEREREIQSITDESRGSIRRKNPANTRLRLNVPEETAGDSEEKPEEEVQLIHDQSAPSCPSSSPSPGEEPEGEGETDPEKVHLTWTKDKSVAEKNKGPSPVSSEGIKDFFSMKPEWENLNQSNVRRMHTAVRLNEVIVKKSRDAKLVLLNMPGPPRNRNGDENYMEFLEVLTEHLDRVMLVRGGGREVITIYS
KCNK3 block – human KCNK3 channel inhibition, primary screen. 340,000 compounds, 0.84% hits. AID 602410. O14649. B-score at 10 µM. CHO-KCNK3 thallium flux, FluxOR fluorescence; stronger effect = lower value;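 active = B-score under library mean minus 4 SD, starting fluorescence ratio at most library mean plus 5 SD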;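 also: more negative B-score means stronger inhibition of thallium flux through KCNK3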
KCNQ1 block val – reconfirmed blocker of the human KCNQ1 potassium channel. shares compounds with KCNQ1 inh. KCNQ1 cell line, FluxOR thallium flux fluorescence. inhibition, % at 10 µM. 1,600 compounds, 93% hits. AID 588353;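 active = primary screen active, with duplicate mean exceeding buffer control mean plus 3 SD of buffer wells, cut at about 28% in these data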;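 also: 0% = buffer control ratio and 100% = XE991 inhibitor control ratio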
CHO Tl flux – counter-screen for KCNQ1 inhibitors: effect in parental CHO cells; shares compounds with KCNQ1 inh; parental CHO-K1, FluxOR thallium flux fluorescence ratio; stronger effect = lower value; zero means no signal rise above baseline; fluorescence ratio (Tl flux) at 10 µM; 1,600 compounds, 21% hits;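 active = mean of duplicate thallium-flux fluorescence ratios in parental host cells more than 5 SD below the buffer control mean, cut at about 0.38 in these data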;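 also: ratio is peak minus minimum fluorescence divided by baseline fluorescence; actives read low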
KCNQ1 ephys val – human KCNQ1 inhibition validated by electrophysiology. shares compounds with KCNQ1 inh. KCNQ1-CHO cells, automated patch clamp current. calls only at 10 µM. 490 compounds, 20% hits. AID 624120;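 active = KCNQ1 current drop exceeding 3 SD of negative control wells, seen in both duplicate runs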;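 also: steady state current during a 2 s step from -80 to +40 mV; negative values mean current inhibition and positive values mean potentiation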
KCNQ2 inh – selectivity of KCNQ1 inhibitors: inhibition of rat KCNQ2 channel; shares compounds with KCNQ1 inh; KCNQ2 cells, FluxOR thallium flux fluorescence; inhibition, % at 10 µM; 1,600 compounds, 71% hits;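 active = mean percent inhibition of the KCNQ2 thallium signal more than 5 SD above the buffer-only control wells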;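 also: KCNQ2 expressed in CHO cells; 0% = buffer control wells and 100% = XE-991 inhibitor control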
KCNQ1 KCNE1 spec – human KCNQ1/KCNE1 inhibition in KCNQ1 specificity screen. shares compounds with KCNQ1 inh. KCNQ1/KCNE1 cells, FluxOR thallium flux fluorescence. inhibition, % at 10 µM. 1,600 compounds, 77% hits. AID 652147;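 active = mean percent inhibition of duplicate wells above the buffer-only control mean plus 3 SD of those controls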;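 also: 0% = buffer only wells and 100% = XE-991 inhibitor control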
KCNK9 block conf – human KCNK9 inhibitor confirmation. shares compounds with KCNK9 inh. HEK293 KCNK9 cells, FluxOR thallium flux fluorescence. inhibition, % at 10 µM. 4,900 compounds, 43% hits. AID 492992;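 active = thallium signal inhibited by more than 5 SD of the compound-free buffer control wells, on both duplicate plates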;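 also: 0% = assay buffer control wells without compound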
Kir21 sel – selectivity of KCNK9 modulators against mouse Kir2.1 | AID 492993 | shares compounds with KCNK9 inh | 4,900 compounds, 4% hits | Kir2.1 cells, FluxOR thallium flux fluorescence | inhibition, % at 10 µM;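 active = thallium signal drop more than 5 SD beyond the mean of the no-compound control wells, seen in both duplicate plates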;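 also: signal is fluorescence rise after thallium addition divided by baseline fluorescence; plate controls were assay buffer only for no effect and full block by chlorpromazine control for full effect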
HEK293 Tl ctr – second counter-screen for KCNK9 modulators: effect in non-induced cells. shares compounds with KCNK9 inh. non-induced KCNK9-HEK293, FluxOR thallium flux. inhibition, % at 10 µM. 4,900 compounds, 40% hits. AID 492997;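 active = thallium signal drop beyond 5 SD of the untreated control mean, on both duplicate plates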;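 also: plate controls were buffer only IC0 wells for no effect and SID17386958 at its maximal inhibitory level for full effect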
KCNK3 confirm – confirmation of human KCNK3 two-pore domain potassium channel inhibitors; CHO-KCNK3 thallium flux, FluxOR fluorescence; 0% buffer, 100% carvedilol maximal block; ratio percent of control, % at 10 µM; shares compounds with KCNK3 block; AID 651638; 2,400 compounds, 99% hits;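 active = ratio percent of control, averaged over triplicates, above buffer control mean plus 5 SD, cut at about 64% in these data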;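 also: ratio is the fluorescence rise from min to max over baseline after thallium stimulus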
KCNK3 noninduced – counter-screen for KCNK3 inhibitors: effect in non-induced cells; shares compounds with KCNK3 block; 2,400 compounds, 40% hits; thallium flux ratio (lower = more inhibition) at 10 µM; non-induced KCNK3 parental cells, FluxOR thallium flux; stronger effect = lower value;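 active = thallium flux ratio, averaged over three wells, more than 5 SD below the buffer control mean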;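 also: host cells are CHO cells without KCNK3 induction; ratio is peak minus trough fluorescence over baseline then normalized to buffer controls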
Starred values were filed as active, the others as inactive; i = inactive; . = not tested or not shown; + = active, no number.

SMILES | KCNK9 inh | hERG protect | KCNQ1 act | KCNQ1 inh | KCC2 mod | KCNK3 block | KCNQ1 block val | CHO Tl flux | KCNQ2 inh | KCNQ1 KCNE1 spec | KCNK9 block conf | Kir21 sel | HEK293 Tl ctr | others
Cc1cc(S(=O)(=O)N2CCc3ccccc3C2)ccc1F | i | -5.9 | i | i | . | i | . | . | . | . | . | . | .
Cc1ccc(NC(=O)CN2CCc3cc4c(cc3C2C)OCCCO4)cc1 (configuration not stated) | i | -12.2 | i | i | . | i | . | . | . | . | . | . | .
O=C(Nc1ccc(Cl)cc1)Nc1ccccc1NS(=O)(=O)c1cccs1 | -10.4* | -6.5 | i | 7* | -0.0912 | i | 81.0* | 0.556 | 66.0%* | i | 32.0%* | i | i
CCc1ccc(S(=O)(=O)NC2CC(C)(C)NC(C)(C)C2)cc1 | i | -3.2 | i | i | . | i | . | . | . | . | . | . | .
COc1ccc(Nc2nc(-c3cccc(OC)c3O)nc3ccccc23)cc1 | i | -4.2 | i | 7* | . | -9.92* | 167.5* | 0.303* | 116.0%* | + | . | . | . | KCNK3 confirm=133.0*;KCNK3 noninduced=0.146*
COc1ccc2[nH]cc(CCNC(=O)c3ccc4ccccc4n3)c2c1 | i | -9.4 | i | i | . | i | . | . | . | . | . | . | .
COc1ccc(C(=O)NCc2nnc(SCC(=O)Nc3ccccc3OC)n2C)cc1 | i | -4.6 | i | i | 0.763 | i | . | . | . | . | i | i | i
O=C(COc1cccc(F)c1)NNC(=O)Cc1ccc(Br)cc1 | . | . | . | . | . | i | . | . | . | . | . | . | .
Cc1cccc(C)c1NC(=O)c1cccc2c1C(=O)N(C1CCCCC1)C2 | -19.3* | -19.6 | i | 6* | . | -15.4* | 74.5* | 0.443 | 104.7%* | 129.0%* | 52.5%* | i | 36.0%* | KCNK3 confirm=125.7*;KCNK3 noninduced=0.154*
Cc1cccc(C)c1OC1(c2ccccc2)OC(=O)c2ccccc21 (configuration not stated) | -19.2* | -16.3 | i | 9* | -0.575 | i | 106.0* | 0.416 | 98.0%* | 138.0%* | 55.0%* | 32.5%* | 44.0%* | KCNQ1 ephys val=i
COc1ccc(-c2ocnc2C(=O)N2CCN(C(c3ccccc3)c3ccccc3)CC2)cc1 | -14.2* | -12.5 | i | 8* | -1.78 | i | 79.5* | 0.424 | 87.7%* | 94.5%* | 68.0%* | i | 36.5%*
CC(C)OC(=O)NCCOC(=O)Nc1ccc(Cl)c(Cl)c1 | -8.07* | -22.8 | i | 10* | -1.28 | -10.9* | 80.0* | 0.424 | 119.0%* | i | . | . | . | KCNK3 confirm=105.3*;KCNK3 noninduced=i
CC1=NN(c2nc3ccccc3[nH]2)C(=O)/C1=C/N(C)C | i | -3.8 | i | i | 0.611 | i | . | . | . | . | . | . | .
CCC(C)COC(=O)C(C#N)c1nc2ccccc2nc1N1CCCCC1 (configuration not stated) | -11.2* | -22.6 | i | 8* | . | i | 123.0* | 0.425 | 102.3%* | 116.0%* | 48.5%* | i | 45.0%* | KCNQ1 ephys val=i;KCNK3 confirm=117.3*;KCNK3 noninduced=0.144*
Cc1ccsc1C(=O)C1CCCN(Cc2cccn2-c2ccc(Cl)cn2)C1 (configuration not stated) | i | -25.6 | i | 9* | . | -9.07* | 91.5* | 0.43 | 71.7%* | 57.5%* | . | . | . | KCNQ1 ephys val=+;KCNK3 confirm=127.3*;KCNK3 noninduced=0.136*
O=C(c1ccc(CSc2nc3ccncc3[nH]2)cc1)N1CCN(c2cccc(Cl)c2)CC1 | i | -19.7 | i | 13* | -1.93 | -11* | 134.5* | 0.315* | 111.0%* | 193.0%* | . | . | . | KCNK3 confirm=134.0*;KCNK3 noninduced=0.148*
Clc1cccc(-c2cc3nc4c(c(N5CCN(c6cnccn6)CC5)n3n2)CCCC4)c1 | -13.3* | -18.2 | i | 8* | -0.432 | -8.77* | 100.0* | 0.387 | 119.0%* | 162.0%* | 46.0%* | i | 36.0%* | KCNQ1 ephys val=i
Cc1cc(C)c(S(=O)(=O)c2ccccc2C)c(SCC(C)C)n1 | -14.2* | -10.7 | i | 9* | . | i | 115.0* | 0.417 | 112.0%* | 95.0%* | 50.0%* | i | 41.5%* | KCNQ1 ephys val=i
CCCN(CCC)C(=O)COc1cc(=O)n(CC)c2ccccc12 | i | -4.9 | i | i | 0.654 | i | . | . | . | . | . | . | .
COc1ccc(/C=N\NC(=O)c2ccccc2OC)cc1COc1ccccc1C | i | -9.8 | i | i | . | i | . | . | . | . | . | . | .
CC(C)Nc1nc(NC(C)C)nc(N(C#N)CCOc2ccc(Cl)cc2Cl)n1 | -7.94* | -4.3 | i | 14* | . | -12* | 134.5* | 0.31* | 128.3%* | + | . | . | . | KCNK3 confirm=135.3*;KCNK3 noninduced=0.129*
CCOc1ccc(C(=O)Nc2cccc(-c3nc4cccnc4o3)c2)cc1Cl | -16.4* | -18.4 | i | 9* | 0.00431 | -10* | 135.0* | 0.472 | 110.3%* | 189.5%* | 45.5%* | i | i | KCNQ1 ephys val=i;KCNK3 confirm=125.3*;KCNK3 noninduced=i
CC(=O)c1ccc2c(c1)C1C=CCC1C(c1cc3c(cc1Br)OCO3)N2 (configuration not stated) | -8.66* | -21.7 | i | 8* | . | i | 139.5* | 0.418 | 99.3%* | 145.0%* | 50.0%* | i | 37.0%* | KCNQ1 ephys val=i
NC(=O)c1ccsc1NC(=O)COC(=O)Cc1cccc2ccccc12 | i | -30.9 | i | 9* | -2.06 | -8.92* | 110.0* | 0.314* | 103.7%* | + | . | . | . | KCNK3 confirm=115.7*;KCNK3 noninduced=i
COc1ccc(-c2csc(Nc3ncccc3C)n2)cc1 | i | -9.2 | i | i | -0.404 | i | . | . | . | . | i | i | i
